# Mot1-301 SUMO: yeast Mot1-301 growth rescue at high temperature, primary screen, SUMOylation pathway inhibitor project, S. cerevisiae, ATP luminescence, 38.5C; growth rescue, % at 18.8 µM; S. cerevisiae Mot1-301 growth rescue; percent above DMSO median, 100 means doubled; 1% of 320,000 active;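 active means every valid replicate shows activation above 250% relative to neutral control wells; inactive means the rest, any valid replicate at or below 250%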;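 further: OY570 slx delta 5 strain wells were the positive control but not used for scaling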
# WT yeast gro inh: growth inhibition of WT strain, primary screen, mitochondrial fusion inhibitor project, WT and mutant strains, chemical genetic; mitochondrial fusion phenotypic screen; inhibition, % at 10 µM; 2.1% of 190,000 active; in the data active means inhibition above about 58%; tested in S. cerevisiae
# Efflux pump mplx: inhibitors of Candida efflux pumps in yeast, primary screen, S. cerevisiae, Nile Red, multiplex | S. cerevisiae Candida pump triplex | inhibition, % at 10 µM | 0.44% of 330,000 active | AID 485275, 2010;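 active means plate passing quality check with inhibition over a set limit, or well fluorescence over plate mean plus 4 SD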;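 further: Nile Red retained in pooled yeast measured as flow cytometry median fluorescence; 0% = buffer negative control and 100% = Enniatin B positive control; higher means more Nile Red kept so more efflux inhibition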
# T cruzi inh: inhibitors of intracellular T. cruzi growth, primary screen, luminescence, NIH3T3 host cells; T. cruzi beta-gal in NIH3T3, 90 h; inhibition, % (no concentration beside the values); 1.4% of 300,000 active;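 active means mean inhibition across valid replicates above about 55%, limit read from the data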;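 further: signal also drops with host cell toxicity which is not excluded here; 0% = plate median of DMSO wells and 100% = zero luminescence signal; higher percent means less beta-gal luminescence so fewer parasites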
#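 System: mouse NIH/3T3 fibroblasts infected with β-gal-expressing T. cruzi Tulahuen C4 / Input: NIH/3T3 cells, 5,000 per well / Buffer or medium: Low-serum DMEM with 2% FBS / Probe or stimulus: 5000 reporter trypomastigotes per well / Schedule: ≥90 h infection period, 3 h prior cell attachment / Measured by: GalScreen luminescence, 60 min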
# Beta cell apopt: inhibitors of cytokine-induced beta cell apoptosis, primary screen, luminescence | INS-1E cytokine-induced death, ATP luminescence, 48 h; percent of positive-control rescue, neutral wells zero | protection from apoptosis, % (test concentration not listed) | 0.8% of 300,000 active | AID 435005, 2010;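 active means Every replicate reaches about 75%, or at least half do and their mean reaches it too, limit read from the data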;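 further: 0% = cytokine-treated negative control wells and 100% = positive control rescue; higher means more ATP so stronger rescue from cytokine killing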
# CSC inhib: cancer stem cell viability inhibitors, primary screen, luminescence. cancer stem cell-like cells viability. 1.1% of 300,000 active. inhibition, % at 7.5 µM; in the data active means inhibition above about 75%; tested in HMLE shEcad cells
# Starred values were filed as active, the others as inactive; i = inactive; ? = inconclusive; · = no result shown; ! = not confirmed by another sample. Rows were chosen to be rich in hits. Some 4.8% of all compounds tested hit in one or more screens of this group.
SMILES,Mot1-301 SUMO,WT yeast gro inh,Efflux pump mplx,T cruzi inh,Beta cell apopt,CSC inhib
CC1CCN(CCCOc2ccc(Cl)cc2Br)CC1,·,27,0,16,2,34
Cc1ccc(S(=O)(=O)N(C)C)cc1NC(=O)COC(=O)Cc1cccs1,23,·,0,-4,-2,-13
CC1(C)Cc2c(c(N3CCCC3)nc3sc4c(N5CCNCC5)ncnc4c23)CO1,-26,·,0,14,·,10
CN(CC(=O)Nc1cccc(F)c1)C(=O)c1cc(S(=O)(=O)N2CCN(c3ccccc3)CC2)ccc1Cl,-4,·,0,·,-17,-2
CC(=O)c1ccc(S(=O)(=O)NCCCC(=O)N(C)Cc2ccc3c(c2)OCO3)cc1,-5,·,0,·,0,-7
COC(=O)c1ccccc1NC1=C/C(=N\S(=O)(=O)c2cccs2)c2ccccc2C1=O,-13,62*,0,47,96*,102*
CC(C)NCC(O)COC1CCC(C(C)(C)C)CC1 (stereo unspecified),16,22,0,57*,0,55
NC(=O)Nc1ccc(C(=O)OCC(=O)N2CCCC2=O)cc1,28,·,0,·,2,·
O=C(CSc1ccc(-c2ccccc2)nn1)NC1CCCC1,-7,·,0,3,-10,1
Cc1ccc(N(CC(O)Cn2c3ccccc3c3ccccc32)S(C)(=O)=O)c(C)c1 (stereo unspecified),2,67*,0,13,-2,·
c1cnc2c(c1)ccc1cccnc12,14,35,0,55*!,59,3
Brc1cnc(N2CCCCC2)nc1N1CCOCC1,7,59*,0,7,-3,-4
O=C(NC(NC(=S)Nc1c(Cl)cccc1Cl)C(Cl)(Cl)Cl)c1cccc([N+](=O)[O-])c1 (stereo unspecified),-1,14,-1,59*,27,51
CC(C)NC(=O)CC1(C(=O)NCc2ccc(Cl)cc2)CCCC1,302*,·,0,-14,0,-10
Cc1ccc(S(=O)(=O)N2CCc3ccccc3C2)cc1C,22,·,0,25,-6,3
CC(=O)Nc1ccc(NC(=O)C2CC(=O)N(C(C)C)C2)cc1 (stereo unspecified),-20,·,0,-23,-7,-19
C=CCN1C(=O)/C(=C2/Sc3ccc(OC)cc3N2C)SC1=NCc1ccccc1,14,-7,0,1,-2,-6
Cc1cc(S(=O)(=O)N2CCCC(N(C)CCc3ccccn3)C2)c(C)cc1Cl (stereo unspecified),·,·,0,52,·,·
CC(C)N(CCNC(=O)c1nn(Cc2ccccc2)c(=O)c2ccccc12)C(C)C,-7,·,0,55*,9,5
Cc1cccc2sc(NNC(=O)c3ccc(S(=O)(=O)N4CCCC(C)C4)cc3)nc12 (stereo unspecified),1,-1,0,34,102*,128*
O=C(Nc1nc2ccc(Cl)cc2s1)C1CC1,72,·,0,66*,·,·
Cc1ccc(S[C@@H](CCN2CC[C@H](O)CCC2=O)c2ccccc2)cc1,-1,·,0,-18,-8,1
CCN(CC)c1ccc(/C=N/NC(=O)c2ccc3nc[nH]c3c2)c(O)c1,4,·,0,10,116*,106*
CCC(=O)OCCNc1cc(Sc2nccn2C)c2nonc2c1[N+](=O)[O-],10,22,0,55*,-1,25
CCOC(=O)c1c(C)[nH]c(C2=NNC(=Nc3cccc(Cl)c3)SC2)c1C,235,63*,-1,41,32,-13
SMILES,Mot1-301 SUMO,WT yeast gro inh,Efflux pump mplx,T cruzi inh,Beta cell apopt,CSC inhib
Cc1ccccc1C(=O)NNC(=O)C1CCN(C(=O)Nc2ccccc2)CC1,342*,·,0,-3,-1,-6
Cc1ccc(S(=O)(=O)Nc2ccc(-c3nnc(SCc4ccccc4Cl)o3)cc2)cc1,11,11,0,15,1,88*
CC(=O)c1ccc(C(=O)N2CCCC(CCC(=O)N(C)CCc3ccccn3)C2)s1 (stereo unspecified),11,-9,0,-9,4,18
N=c1c2ccccc2nc2n1CCCCCCCCCCC2,-17,·,0,38,97*,36
COc1ccc(CNC(=O)[C@@H](C)NC(=O)C2CCN(C(=O)[C@@H](N)CCSC)CC2)cc1,612*,·,0,-13,-5,0
CCc1c(C)nc(SCC(N)=O)c(C#N)c1C,38,·,0,-9,0,7
Cc1cc(Cl)ccc1OCCCC(=O)Nc1ccc(S(=O)(=O)Nc2ncccn2)cc1,0,·,0,3,-1,·
CC(C)c1c(C(=O)N/N=C/C=C/c2ccccc2)nnn1-c1nonc1N,10,·,0,2,-1,-15
Cc1ccc(-c2nc(CS(=O)CC(=O)NCc3ccc4c(c3)OCO4)c(C)o2)cc1 (stereo unspecified),-10,·,0,2,9,76*
O=C(c1ccc2c(c1)[nH]c(=S)n1c3ccccc3nc21)N1CCN(c2cccc(Cl)c2)CC1,-11,5,0,11,82*,21
Nc1ccc2c(c1)COc1ccccc1O2,-5,19,0,12,-2,4
CN1CCN(/N=C/c2ccc(OCc3ccccc3)cc2)CC1,-19,·,0,24,0,?
Cc1c(O)ccc(/C=N/Nc2nc(-c3cccnc3)nc3ccccc23)c1O,7,·,0,56*,24,48
Brc1ccc(CN2CCN(Cc3c[nH]c4ccccc34)CC2)cc1,476,·,0,42,88*,6
COc1ccc(S(=O)(=O)NCC(c2cccnc2)N2CCN(Cc3ccccc3)CC2)cc1C (stereo unspecified),1,·,0,57*,4,7
CC1CCC(C(C)C)C(OCC(O)CNC(C)C)C1 (stereo unspecified),-4,·,0,3,15,-27
COc1ccccc1N1CCN(C(=O)c2ccc3[nH]c4c(c3c2)CC(C)CC4)CC1 (stereo unspecified),4,72*,0,57*,-4,50
Brc1ccc(-c2ccc(/C=N/Nc3nc(N4CCOCC4)nc(N4CCOCC4)n3)o2)cc1,-4,12,0,14,13,-8
O=C(CN1CCOCC1)N/N=C/c1ccc(-c2cccc(Cl)c2Cl)o1,279,·,0,19,-22,-13
CC(C)Oc1cccc(C(=O)C2CCCN(C(=O)CCn3cnnn3)C2)c1 (stereo unspecified),3,-17,0,-1,-4,1
Cc1occc1C(=O)N/N=C/c1ccc2c(c1)OCO2,-18,·,0,7,76*,49
COc1ccc(NC(=O)Nc2cccc([N+](=O)[O-])c2)cc1Cl,-3,79*,0,27,59,41
Cc1ccc(OCCNC(=O)c2ccc3ccccc3n2)cc1,-27,·,0,-7,-8,·

# From PubChem
